# High-throughput results from PubChem.
# Autophagy mod – alters autophagy in cells. calls only at 10 µM (by protocol). hit rate 0.98% among 190,000. AID 463193. MEF GFP-LC3 puncta imaging; test concentration mostly 10 µM;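 active = percentage of spot-positive cells more than 3 SD above its plate mean, without a fluorescence outlier flag or 80% toxicity; inconclusive = no clear call, values can overlap the other calls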;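 also: spot-positive cell cutoff set from DMSO-treated cells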
# Insulin prom up – MIN6 insulin promoter up-regulation | z-score at 5 µM | MIN6 insulin promoter-GFP reporter, high-content imaging; active compounds read high | AID 1625 | hit rate 0.3% among 190,000;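 active = z-score above 3 at 5 µM with at least 500 cells counted in the well; inconclusive = wells under 500 cells, flagged as cytotoxic or low count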
# WT yeast gro inh – growth inhibition of WT yeast, mitochondrial fusion screen; inhibition, % at 10 µM; hit rate 2.1% among 190,000; mitochondrial fusion phenotypic screen, WT strain; in the data active = inhibition above about 58%; tested in S. cerevisiae
# Rad51 HR inh – blocks human Rad51 in homologous recombination. hRad51 DNA strand exchange, fluorescence dequenching. Q06609. inhibition, % at 10 µM. hit rate 0.085% among 200,000;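 active = inhibition above 40% at the single screening dose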;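 also: 0% = DMSO control wells and 100% = blanks with heterologous ssDNA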
# Target sequence (Q06609 whole entry, looked up): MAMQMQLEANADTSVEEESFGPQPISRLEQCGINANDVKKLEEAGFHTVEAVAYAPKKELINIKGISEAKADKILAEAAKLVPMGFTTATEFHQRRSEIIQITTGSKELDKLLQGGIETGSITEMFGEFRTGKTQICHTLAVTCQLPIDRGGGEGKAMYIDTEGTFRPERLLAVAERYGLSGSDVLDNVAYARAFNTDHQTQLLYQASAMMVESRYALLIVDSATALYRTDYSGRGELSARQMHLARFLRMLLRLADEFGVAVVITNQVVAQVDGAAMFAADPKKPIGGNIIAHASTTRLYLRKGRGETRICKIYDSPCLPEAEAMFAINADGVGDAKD
#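 System: hRad51 filaments on single-stranded DNA; reagent: Fluorescein- and BHQ1-tagged 47-mer duplex; compound dosing: one concentration, 10 µM final; timing: filaments 15 min 37 °C, then compound 30 min; measured by: fluorescein emission 520 nm, excitation 485 nm; benchmarks: per-plate controls and blanks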
# SKKanGAS inh – blocks kanamycin growth of S. pyogenes SKKanGAS strain; BacTiter-Glo, 6 h; inhibition, % at 7.5 µM; hit rate 1.3% among 300,000; AID 1662;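 active = mean replicate score, as percent of positive control median, at least 50; inconclusive = mean below 50 but one replicate at or above 50; inactive = mean and every replicate below 50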;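 also: strain carries kanamycin resistance gene driven by streptokinase promoter and grows in 40 µg/ml kanamycin; loss of luminescence reflects streptokinase promoter inhibition or plain growth inhibition; 0% = median of DMSO wells and 100% = positive control at its reference dose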
# KCC2 mod – KCC2 (human) Cl- transport modulation; hit rate 2.2% among 190,000; B-score of Tl+ flux slope (higher = more flux/activation; lower = inhibition) at 10 µM; Q9H2X9; KCC2 cells, thallium flux FluoZin-2 fluorescence; AID 1456;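 active = thallium flux slope and its plate-corrected score both differing from the plate sample mean at a set confidence after two filtering rounds, in either direction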;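 also: slope of fluorescence scaled to starting intensity during 10 to 20 s after thallium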
# KCC2 sec1 – confirmation of human KCC2 transport modulators; shares compounds with KCC2 mod; HEK293-KCC2, thallium flux, FluoZin2 fluorescence; active compounds read high; normalised thallium flux (F/F0 slope) at 10 µM; hit rate 15% among 3,700; AID 1713;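 active = thallium flux slope above the same plate's solvent-only control mean plus 3 SD; inconclusive = the two replicate wells disagree; inactive = no significant difference from solvent-only control wells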
# KCC2 bumet counter – thallium flux persisting under bumetanide in KCC2 cells, counter-screen secondary assay | shares compounds with KCC2 mod | normalized thallium flux at 10 µM | hit rate 49% among 3,700 | AID 1714 | HEK293-KCC2 + bumetanide/ouabain, thallium flux FluoZin2; active compounds read high;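 active = thallium entry rate above the same plate's blocked-transporter control wells by more than 3 SD; inconclusive = the two repeat wells disagree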;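 also: raw slope of fluorescence over initial fluorescence between 10 and 20 s after thallium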
# KCC2 sec2 – KCC2 (human) modulation, second secondary assay. shares compounds with KCC2 mod. HEK293-KCC2, thallium flux FluoZin2 fluorescence; actives lie on both sides; F/F0 rise rate, 10–20 s post-thallium. normalized thallium flux at 10 µM. hit rate 23% among 3,700;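 active = thallium flux slope more than 3 SD above or below the plate's solvent-only control mean, mostly below; inconclusive = the two repeat wells disagreed; inactive = no significant shift from solvent-only controls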;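 also: raw slope with 0.1% DMSO as baseline and bumetanide as block control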
# HEK293 Tl flux – parental HEK flux effect, counter-screen. shares compounds with KCC2 mod. HEK293 parental cells, thallium flux FluoZin2, ouabain; baseline-ratio fluorescence slope, 10–20 s after thallium. thallium flux rate (normalised fluorescence) at 10 µM. hit rate 46% among 3,700. AID 1716;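 active = thallium flux rate significantly above the same plate's solvent-only control wells, beyond their mean plus 3 SD; inconclusive = the two replicate wells gave conflicting results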
# KCC2 retest ouab – KCC2 (human) modulation, ouabain retest. AID 1717. hit rate 48% among 3,700. HEK293-KCC2, thallium flux FluoZin2 fluorescence; bidirectional: low = inhibitor, high = activator. raw Tl+ flux slope (below DMSO = inhibition, above = activation) at 10 µM. shares compounds with KCC2 mod;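 active = thallium flux slope beyond 3 SD from same-plate DMSO control mean in most replicates, usually higher, sometimes lower; inconclusive = repeat tests gave conflicting results; inactive = no significant difference from controls in most replicates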;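 also: slope of initial-normalized fluorescence between seconds 10 and 20 after thallium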
# HEK293 Tl flux2 – counter-screen for KCC2 modulators: effect in parental HEK293 cells. hit rate 33% among 3,700. thallium flux FluoZin-2 fluorescence slope. thallium flux slope at 10 µM. shares compounds with KCC2 mod. AID 1718;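 active = thallium flux slope above the same plate's solvent-control mean plus 3 SD in both duplicate wells; inconclusive = duplicate wells that disagreed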;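 also: run without ouabain in cells lacking the KCC2 cotransporter; slope of fluorescence scaled to its starting value between 10 and 20 s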
# * hit, by the source's call; i = inactive; ? = inconclusive; . = not tested or not shown. Shown are actives, neighbours in structure and some others; about 4.2% of the full set was active somewhere.
SMILES,Autophagy mod,Insulin prom up,WT yeast gro inh,Rad51 HR inh,SKKanGAS inh,KCC2 mod,KCC2 sec1,KCC2 bumet counter,KCC2 sec2,HEK293 Tl flux,KCC2 retest ouab,HEK293 Tl flux2
O=C(NCCCNC(=O)c1ccc(-c2cccc(Cl)c2)o1)c1cnccn1,.,.,.,.,-9.4,.,.,.,.,.,.,.
O=C(NNC(=O)C1CC2CCC1C2)c1sc2ccccc2c1Cl (centres undefined),i,0.17,7.2,4.3,-10.9,9.49*,0.0103,0.0409*,0.0314,0.0192*,0.0246,0.0124*
Cc1c([N+](=O)[O-])cnc(Sc2ccccc2)c1[N+](=O)[O-],.,.,.,.,-6.5,.,.,.,.,.,.,.
COCCNC(=S)N/N=C(\C)c1ccc(Cl)c(Cl)c1,i,-1.4,33.6,7.8,-1.7,6.62*,?,0.0319*,0.0355,?,0.0295*,?
O=C(O)c1ccccc1-c1ccccc1C(=O)Nc1ccc(-c2nc3cc(Cl)ccc3o2)cc1,.,-0.17,.,-7.8,?,-3.66*,0.00751,0.00484,0.019*,0.00767,0.0118*,0.0105
COc1ccc2c(C)cc3n[nH]c(=S)n3c2c1,.,-0.16,.,7.5,-1.1,27.2*,0.0229*,0.0367*,?,0.0282*,0.0306*,0.0295*
CCCCCCn1c(-c2cccs2)n[nH]c1=S,i,-0.8,64.8,1.7,7.8,45.6*,0.00609,0.0837*,0.0678*,0.0627*,0.0673*,0.0566*
Cc1sc2nc(SCC(=O)OC(C)C)n(C)c(=O)c2c1C,i,-0.3,6.9,0.8,0.3,.,0.00768,0.0143*,0.0352,0.0151*,0.0258*,0.018*
S=C(NCC1CCCCC1)Nc1cccnc1,i,-0.18,4.7,5.8,2.9,0.393,.,.,.,.,.,.
COCCCn1nnnc1SCC(=O)N1c2ccccc2CC1C (centres undefined),i,-0.11,-8.9,12.8,-6.9,0.854,.,.,.,.,.,.
Cc1cc(NC(=O)CCC(=O)N(CC(=O)NC2CCCC2)c2cccc(F)c2)no1,.,.,.,.,2.2,.,.,.,.,.,.,.
Cc1ccc2nc(-c3cccnc3)c(Nc3ccccc3C)n2c1,i,-0.95,-11.2,6.6,-2.2,-0.606,.,.,.,.,.,.
Cc1ccc(/C=C/C(=O)c2ccc(C)cc2)cc1,i,.,6.6,2.5,-9.7,0.574,.,.,.,.,.,.
Fc1ccc(-[n+]2nc(Nc3ccccc3)sc2-c2c(Cl)cccc2Cl)cc1,.,.,.,.,-2.3,.,.,.,.,.,.,.
COc1cccc(Cn2cnc3c(NS(=O)(=O)c4cc(Cl)ccc4Cl)c(C)c(C)cc32)c1,i,0.72,43.5,9.8,32.4,.,0.00911,0.00913*,0.0307,?,0.0259,?
Cc1ccc(S(=O)(=O)N2CN(Cc3ccco3)c3nc4ccccc4nc32)cc1,i,-0.68,3.1,-4.0,43.4,1.49,.,.,.,.,.,.
Cc1ccc(Cn2nnc3c(=O)n(CC(=O)OCc4ccccc4)cnc32)cc1,i,-0.22,-0.1,3.3,5.6,-1.84,.,.,.,.,.,.
O=C(CCc1nc2ccccc2s1)OCc1ccccc1,i,0.49,-14.7,1.0,1.1,-0.051,.,.,.,.,.,.
O=C(NCCSCc1ccccc1)c1cc(S(=O)(=O)N2CCOCC2)ccc1F,i,-0.17,3.3,.,.,-3.8*,0.00632,0.00511,0.0263*,0.00757,?,0.0106
CCOC(=S)N/C(=N\S(=O)(=O)c1ccc(C)cc1)c1ccccc1,i,0.28,-10.0,-1.9,-1.4,.,?,0.0146*,0.0398,?,0.0278*,0.0114
CC1(c2ccccc2)NC(=O)N(NC(=O)COC(=O)c2cc(Br)ccc2O)C1=O (centres undefined),.,.,.,.,-2.4,.,.,.,.,.,.,.
CN(C)c1ccc(C(=O)Nc2nnc(-c3ccc(Cl)cc3)o2)cc1,i,-0.92,67.4,-8.5,90.8*,20.2*,0.00703,0.0598*,0.0457*,0.0537*,0.0511*,0.0264*
Cc1cccc(N(C(=O)CCC(=O)Nc2ccccn2)C(C(=O)NC(C)C)c2ccc(O)cc2)c1 (centres undefined),i,1.64,-2.0,6.2,.,-3.54*,0.00594,0.00472,0.0287,0.00777,0.0194,0.0121
S=C(NCc1ccco1)NC1CCCc2ccccc21 (centres undefined),i,-0.66,18.9,11.7,4.6,-1.45,.,.,.,.,.,.
CCOc1cc(C2NN=C(c3ccccc3)S2)ccc1OCc1ccc(F)cc1 (centres undefined),i,-0.08,-2.3,-12.1,-2.9,-0.68,.,.,.,.,.,.
SMILES,Autophagy mod,Insulin prom up,WT yeast gro inh,Rad51 HR inh,SKKanGAS inh,KCC2 mod,KCC2 sec1,KCC2 bumet counter,KCC2 sec2,HEK293 Tl flux,KCC2 retest ouab,HEK293 Tl flux2
COc1cccc(N2CCN(S(=O)(=O)c3ccc4nc(-c5ccccc5)[nH]c4c3)CC2)c1,i,-0.73,4.8,-2.3,11.3,9.13*,0.00867,0.00507,0.0307,0.00778,0.019,0.0101
Cc1cccc(COCC(Cc2ccccc2)N2CCN(C(=O)c3ccc(Cl)c(Cl)c3)CCC2=O)c1 (centres undefined),i,-0.41,40.0,-4.7,23.7,-0.454,.,.,.,.,.,.
COc1ccc(NC(=S)N/C(=N/S(=O)(=O)c2ccc(C)cc2)c2ccccc2)cc1,i,-0.28,5.7,3.1,3.7,4.18*,?,0.02*,0.0321,0.0129*,0.0262*,0.0122
O=C(Nc1nnc(C2=COCCO2)o1)c1ccc(Cc2ccccc2)cc1,i,0.71,67.8*,0.6,93.3*,7.3*,0.00666,0.0195*,0.0311,0.0157*,?,0.0188*
Cc1ccc(NC(=O)c2noc3c2CCCCC3)cc1C,i,0.58,-0.9,.,-14.5,-0.0478,.,.,.,.,.,.
Cc1cc2sc(C(=O)O)c(C)c2s1,i,.,-0.4,-3.0,-1.1,0.287,.,.,.,.,.,.
O=C(CNC(=O)c1cccs1)Nc1ccncc1,.,.,.,.,-7.5,.,.,.,.,.,.,.
Cc1ccc(-c2ccc([C@H]3[C@H]4C=CC[C@@H](C)[C@@H]4C(=O)N3Cc3ccccc3)c(F)c2)cc1,.,.,.,-26.5,40.2,-0.601,.,.,.,.,.,.
COCCN=c1scc(-c2cccs2)n1/N=C/c1ccc(O)c(O)c1O,i,-3.69,2.8,-5.3,12.0,-1.3,.,.,.,.,.,.
COC(=O)c1ccc(CSCc2ccc(C#N)cc2)cc1,.,.,.,.,8.5,.,.,.,.,.,.,.
